Laboratory results taken from ChEMBL document CHEMBL1130111, “The chemistry of pseudomonic acid. 18. Heterocyclic replacement of the alpha,beta-unsaturated ester: synthesis, molecular modeling, and antibacterial activity” (J Med Chem, 1997).

Tests used:
Isoleucine--tRNA ligase [1] = biological target: T1, Isoleucine--tRNA ligase (Staphylococcus aureus, UniProt P41972); assay: (§1) Inhibition concentration against Isoleucyl-tRNA synthetase from Staphylococcus aureus NCTC 6571
T1 sequence (P41972 whole entry): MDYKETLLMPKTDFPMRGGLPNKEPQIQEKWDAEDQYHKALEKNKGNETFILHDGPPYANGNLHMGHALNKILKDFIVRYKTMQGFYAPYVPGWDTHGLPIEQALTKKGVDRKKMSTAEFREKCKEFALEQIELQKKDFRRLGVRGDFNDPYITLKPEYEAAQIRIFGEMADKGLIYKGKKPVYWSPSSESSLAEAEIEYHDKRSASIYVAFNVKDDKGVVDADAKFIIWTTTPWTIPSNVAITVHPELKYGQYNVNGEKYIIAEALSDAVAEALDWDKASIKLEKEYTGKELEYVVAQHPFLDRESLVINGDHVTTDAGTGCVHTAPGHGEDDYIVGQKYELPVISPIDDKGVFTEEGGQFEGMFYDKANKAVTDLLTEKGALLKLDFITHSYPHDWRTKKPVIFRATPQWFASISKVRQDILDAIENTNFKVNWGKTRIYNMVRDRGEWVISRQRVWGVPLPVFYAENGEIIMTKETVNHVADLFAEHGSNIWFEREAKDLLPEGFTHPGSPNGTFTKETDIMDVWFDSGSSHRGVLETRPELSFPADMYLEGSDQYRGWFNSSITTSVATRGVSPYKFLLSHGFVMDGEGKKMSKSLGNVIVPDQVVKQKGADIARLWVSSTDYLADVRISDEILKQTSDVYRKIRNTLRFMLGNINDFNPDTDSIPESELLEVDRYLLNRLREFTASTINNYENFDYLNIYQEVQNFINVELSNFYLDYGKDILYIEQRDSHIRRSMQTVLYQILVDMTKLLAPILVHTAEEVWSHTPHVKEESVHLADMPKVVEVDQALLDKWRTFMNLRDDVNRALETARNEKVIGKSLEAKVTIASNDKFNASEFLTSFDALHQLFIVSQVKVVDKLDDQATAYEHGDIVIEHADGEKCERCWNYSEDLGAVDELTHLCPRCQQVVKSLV
Method in brief: (§2)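 IRS extracted from S. aureus grown to late stationary phase in shake flasks (Nutrient Broth No. 2). Cells were sonicated with lysostaphin, DNase-treated, dialysed against 20 mM Tris-HCl pH 8 with 5 mM MgCl2 and 2 mM DTT, then ultracentrifuged. Compound was preincubated with enzyme 5 min. Charging of E. coli tRNA with 4.8 µM [U-14C]-isoleucine and 5 mg/mL ATP was run 10 min at 37 °C. IC50 taken as 50% inhibition of 14C-Ile incorporation.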

Staphylococcus aureus = assay: minimum inhibitory concentration (MIC) against Staphylococcus aureus NCTC 6571.; assay type: functional
Method in brief: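 Agar dilution MIC in blood agar base with 5% chocolated horse blood. Inoculum was an overnight nutrient broth culture, about 10^6 CFU per spot. Plates were incubated 18-24 h at 37 °C. MIC taken as the lowest concentration fully inhibiting growth.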

Isoleucine--tRNA ligase [2] = biological target: T1, Isoleucine--tRNA ligase; assay: Inhibition concentration against isoleucyl tRNA synthetase from Staphylococcus aureus NCTC 6571; method in brief: as §2
[3] = biological target: T2, Isoleucine--tRNA ligase (Staphylococcus aureus) (UniProt P41972); assay: as §1; conditions: concentration not given here; method in brief: as §2
T2 sequence (whole entry): T1 sequence (P41972 whole entry)

IC50 (Isoleucine--tRNA ligase [1]) | MIC (Staphylococcus aureus) | IC50 (Isoleucine--tRNA ligase [2]) | inhibition [3] | Compound
2.95 nM | 0.5 ug m1 l-1 | – | – | CCOC(=O)/C=C(\C)C[C@@H]1OC[C@H](C[C@@H]2O[C@H]2[C@@H](C)[C@H](C)O)[C@@H](O)[C@H]1O
8.9 nM | 8 ug m1 l-1 | – | – | C[C@H]([C@@H]1O[C@H]1C[C@H]1CO[C@@H](Cn2nnc(-c3ccccc3)n2)[C@H](O)[C@@H]1O)[C@H](C)O
13.1 nM | 4 ug m1 l-1 | – | – | C[C@H]([C@@H]1O[C@H]1C[C@H]1CO[C@@H](Cc2cc(-c3ccccc3)no2)[C@H](O)[C@@H]1O)[C@H](C)O
– | >64 ug m1 l-1 | 14.3 nM | – | C[C@H]([C@@H]1O[C@H]1C[C@H]1CO[C@@H](Cc2csc(-c3ccccc3)n2)[C@H](O)[C@@H]1O)[C@H](C)O
1.73 nM | 4 ug m1 l-1 | – | – | C[C@H]([C@@H]1O[C@H]1C[C@H]1CO[C@@H](Cc2nc(-c3ccccc3)no2)[C@H](O)[C@@H]1O)[C@H](C)O
5.19 nM | 8 ug m1 l-1 | – | – | C[C@H]([C@@H]1O[C@H]1C[C@H]1CO[C@@H](Cc2nnc(-c3ccccc3)o2)[C@H](O)[C@@H]1O)[C@H](C)O
1.7 nM | 0.13 ug m1 l-1 | – | – | C/C(=C\C(=O)OCCCCCCCCC(=O)O)C[C@@H]1OC[C@H](C[C@@H]2O[C@H]2[C@@H](C)[C@H](C)O)[C@@H](O)[C@H]1O [MUPIROCIN]
4.71 nM | 2 ug m1 l-1 | – | – | C[C@H]([C@@H]1O[C@H]1C[C@H]1CO[C@@H](Cc2cnc(-c3ccccc3)o2)[C@H](O)[C@@H]1O)[C@H](C)O
– | >64 ug m1 l-1 | – | 0% | C[C@H]([C@@H]1O[C@H]1C[C@H]1CO[C@@H](Cc2ncc(-c3ccccc3)o2)[C@H](O)[C@@H]1O)[C@H](C)O
– | >64 ug m1 l-1 | – | 17% | C[C@H]([C@@H]1O[C@H]1C[C@H]1CO[C@@H](Cc2cc(-c3ccccc3)on2)[C@H](O)[C@@H]1O)[C@H](C)O
